The source made the active and inactive calls. The calls are words filed in the database; no cut-off is given here.
Assays:
[1] = biological target: Histamine H1 receptor (Homo sapiens) (UniProt P35367); assay: Antagonist activity at H1R (unknown origin) expressed in HEK293 cells harboring luc2P/NFAT-RE plasmid at 10 uM after 6 to 8 hrs by luciferase reporter gene assay; assay type: cell-based
Outline: (§1)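 NFAT-RE luciferase assay in HEK293T cells transiently co-transfected with luc2P/NFAT-RE plasmid and receptor plasmid. Cells plated in DMEM and incubated overnight at 37 °C, 5% CO₂. Compounds and reference ligands applied for 6-8 h. Luciferase read after adding Bright-Glo substrate (1 mg/ml final).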

[2] = biological target: Histamine H4 receptor (Homo sapiens) (UniProt Q9H3N8); assay: Agonist activity at recombinant human Gi-coupled H4 receptor expressed in HEK293T cells assessed as inhibition of forskolin-stimulated cAMP accumulation at 10 uM preincubated for 10 to 15 followed by forskolin-stimulation by Glo-sensor assay; assay type: functional, cell-based
[3] = biological target: Histamine H1 receptor (Homo sapiens) (UniProt P35367); assay: Agonist activity at H1R (unknown origin) expressed in HEK293 cells harboring luc2P/NFAT-RE plasmid at 10 uM after 6 to 8 hrs by luciferase reporter gene assay; assay type: cell-based; outline: as §1
Histamine H2 receptor [4] = biological target: T1, Histamine H2 receptor (Homo sapiens, UniProt P25021); assay: Agonist activity at recombinant human Gs-coupled H2 receptor expressed in HEK293T cells assessed as inhibition of forskolin-stimulated cAMP accumulation at 10 uM preincubated for 10 to 15 followed by forskolin-stimulation by Glo-sensor assay relative to control; assay type: functional, cell-based; design: scale not given: the % may be the effect or the level left
Outline: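 HEK293T cells were transiently co-transfected with GloSensor-22F cAMP plasmid and human H2R plasmid, then held 15–18 h at 37 °C in 5% CO2. Cells were loaded with sodium luciferin (1 mg/ml) for 90 min. Agonist mode used 10 µM compound, with luminescence read directly after 10–15 min. Screening was in triplicate, scored as ≥50% change versus control.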

Histamine H2 receptor [5] = biological target: T1, Histamine H2 receptor; assay: Agonist activity at recombinant human Gs-coupled H2 receptor expressed in HEK293T cells assessed as inhibition of forskolin-stimulated cAMP accumulation preincubated for 10 to 15 followed by forskolin-stimulation by Glo-sensor assay; assay type: functional, cell-based
[6] = biological target: Histamine H4 receptor (Homo sapiens) (UniProt Q9H3N8); assay: (§2) Antagonist activity at recombinant human Gi-coupled H4 receptor expressed in HEK293T cells assessed as reduction in histamine-induced inhibition of forskolin-stimulated cAMP accumulation at 10 uM preincubated for 10 to 15 followed by histamine addition for 10 mins and subsequent forskolin-stimulation by Glo-sensor assay; assay type: functional, cell-based
Histamine H3 receptor [7] = biological target: T2, Histamine H3 receptor (Homo sapiens, UniProt Q9Y5N1); assay: as §2, with “H3” for “H4”, “accumulation” for “accumulation at 10 uM”; assay type: functional, cell-based
Mus musculus [8] = assay: Anti-obesity activity in high fat diet-induced obese C57BL/6J mouse model assessed as reduction in body weight at 10 mg/kg, po; assay type: functional, organism-based; conditions: TDE = time-dependent effect
Outline: (§3)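 Male C57BL/6J mice (6–8 weeks, 22–25 g) on high-fat diet, with a normal-chow group included. Daily chronic oral dosing against vehicle for six weeks. Percent body weight change followed over the treatment days, and net body weight change taken at six weeks. n=5-6 per group. Two-way ANOVA, or one-way ANOVA with Newman-Keuls test.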

Mus musculus [9] = assay: Anti-obesity activity in high fat diet-induced obese C57BL/6J mouse model assessed as reduction in body fat mass at 10 mg/kg, po measured after 6 weeks relative to control by NMR-based magnetic resonance imaging analysis; assay type: functional; design: scale not given: the % may be the effect or the level left
Outline: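 Male C57BL/6J mice on high-fat diet dosed orally for six weeks against a vehicle-treated high-fat diet group and a chow group. Body composition (fat mass, lean mass, % body fat) measured by EchoMRI live scanning. n=5-6. One-way ANOVA with Newman-Keuls test.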

Mus musculus [10] = assay: Anti-obesity activity in high fat diet-induced obese C57BL/6J mouse model assessed as change in body weight at 10 mg/kg, po measured after 6 weeks (reference value: 3.86 +/- 0.99 g); assay type: functional; outline: as §3
Mus musculus [11] = assay: Anorexic effect in high fat diet-induced obese C57BL/6J mouse model assessed as reduction in cumulative food intake at 10 mg/kg, po pretreated for 30 mins followed by food addition measured after 4 hrs relative to control; assay type: functional; design: scale not given: the % may be the effect or the level left
Outline: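 Male C57BL/6J mice on high-fat diet, starved 12 h (8 am–8 pm) with water available, housed singly. Oral dose in 5% gum acacia in normal saline, vehicle group alongside. Food given 30 min after dosing, and cumulative intake measured over the 4 h night phase (9 pm–1 am). One-way ANOVA with Newman-Keuls test.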

[12] = biological target: T3, Cholecystokinin receptor type A (Homo sapiens, UniProt P32238); assay: Displacement of [I125]bolton hunter-CCK-8S from recombinant human CCK1 receptor expressed in stable CHO cells measured after 1 to 2 hrs by microscintillation counting method; assay type: cell-based
T3 sequence (P32238 whole entry): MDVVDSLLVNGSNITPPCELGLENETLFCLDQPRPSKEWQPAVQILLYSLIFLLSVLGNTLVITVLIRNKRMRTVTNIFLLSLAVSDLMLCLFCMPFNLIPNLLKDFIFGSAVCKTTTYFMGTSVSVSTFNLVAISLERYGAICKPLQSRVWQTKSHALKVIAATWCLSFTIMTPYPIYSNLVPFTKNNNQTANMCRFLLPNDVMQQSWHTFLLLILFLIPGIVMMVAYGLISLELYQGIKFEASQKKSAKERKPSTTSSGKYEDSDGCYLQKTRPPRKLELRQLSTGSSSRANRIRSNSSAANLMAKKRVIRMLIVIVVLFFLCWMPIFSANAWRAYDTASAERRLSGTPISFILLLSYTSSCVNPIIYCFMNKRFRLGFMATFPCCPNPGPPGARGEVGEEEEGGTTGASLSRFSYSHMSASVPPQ

Mus musculus [13] = assay: Anorexic effect in 12 hrs fasted db/db-induced obese C57BL/6J mouse model assessed as reduction in cumulative food intake at 20 mg/kg, ip pretreated for 30 mins followed by food addition measured after 4 hrs; assay type: functional, organism-based
Histamine H3 receptor [14] = biological target: T2, Histamine H3 receptor; assay: Displacement of [3H]N-alpha-methylhistamine from recombinant human H3 receptor expressed in HEK293T cells measured after 90 mins by liquid scintillation counting method; assay type: cell-based
[15] = Drug level in C57BL/6J mouse brain assessed as metabolite formation treated with 4-(4-Methoxyphenyl)-8-methyl-5,6,7,8-tetrahydroquinazolin-2-amine at 20 mg/kg, po by LC-MS/MS analysis; assay type: ADME, organism-based; conditions: in vivo
Outline: (§4)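 After a single 20 mg/kg oral dose in fasted male C57BL/6J mice (n=5 per time point), the demethylated metabolite was measured by LC-MS/MS (m/z 256.1→240.1) in serum and brain homogenate up to 24 h. Metabolite/parent AUC ratio was derived.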

[16] = Drug level in C57BL/6J mouse serum assessed as metabolite formation treated with 4-(4-Methoxyphenyl)-8-methyl-5,6,7,8-tetrahydroquinazolin-2-amine at 20 mg/kg, po by LC-MS/MS analysis; assay type: ADME, organism-based; conditions: in vivo; outline: as §4

T2 sequence (Q9Y5N1 whole entry): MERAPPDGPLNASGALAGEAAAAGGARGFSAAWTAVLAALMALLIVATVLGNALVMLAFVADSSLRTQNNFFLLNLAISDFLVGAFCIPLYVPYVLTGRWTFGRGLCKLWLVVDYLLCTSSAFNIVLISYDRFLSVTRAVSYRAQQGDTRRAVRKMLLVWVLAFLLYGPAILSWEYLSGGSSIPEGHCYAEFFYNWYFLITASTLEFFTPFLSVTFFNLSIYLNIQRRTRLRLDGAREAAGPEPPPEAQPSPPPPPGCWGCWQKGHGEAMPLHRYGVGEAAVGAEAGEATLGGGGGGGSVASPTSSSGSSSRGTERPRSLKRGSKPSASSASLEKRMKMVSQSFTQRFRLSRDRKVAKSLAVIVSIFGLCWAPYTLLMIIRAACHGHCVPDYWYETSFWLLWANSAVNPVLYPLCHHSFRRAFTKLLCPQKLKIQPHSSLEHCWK
T1 sequence (P25021 whole entry): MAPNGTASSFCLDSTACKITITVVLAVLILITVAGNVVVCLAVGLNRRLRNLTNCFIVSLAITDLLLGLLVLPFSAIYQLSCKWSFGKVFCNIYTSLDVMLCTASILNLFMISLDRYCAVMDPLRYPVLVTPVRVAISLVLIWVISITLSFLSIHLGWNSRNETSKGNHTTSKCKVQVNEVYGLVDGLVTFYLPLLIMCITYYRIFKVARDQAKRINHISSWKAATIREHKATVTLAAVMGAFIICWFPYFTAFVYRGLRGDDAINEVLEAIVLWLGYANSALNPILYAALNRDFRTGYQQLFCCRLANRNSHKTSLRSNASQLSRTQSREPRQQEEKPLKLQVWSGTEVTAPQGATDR
Chain of Histamine H1 receptor (Homo sapiens) (P35367 whole entry): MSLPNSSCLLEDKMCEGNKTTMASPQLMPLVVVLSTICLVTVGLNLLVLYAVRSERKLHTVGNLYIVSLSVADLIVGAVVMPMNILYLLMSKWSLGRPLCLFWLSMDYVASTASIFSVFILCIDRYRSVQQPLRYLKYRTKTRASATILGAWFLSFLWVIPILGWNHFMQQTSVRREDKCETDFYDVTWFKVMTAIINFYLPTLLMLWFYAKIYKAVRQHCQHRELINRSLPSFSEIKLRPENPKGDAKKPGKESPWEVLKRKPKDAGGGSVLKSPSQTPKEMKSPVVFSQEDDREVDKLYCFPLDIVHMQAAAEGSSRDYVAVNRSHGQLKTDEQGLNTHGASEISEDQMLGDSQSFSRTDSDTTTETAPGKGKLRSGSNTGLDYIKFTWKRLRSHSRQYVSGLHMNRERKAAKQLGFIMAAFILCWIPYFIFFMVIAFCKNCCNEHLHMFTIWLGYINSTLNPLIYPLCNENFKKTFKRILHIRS
Chain of Histamine H4 receptor (Homo sapiens) (Q9H3N8 whole entry): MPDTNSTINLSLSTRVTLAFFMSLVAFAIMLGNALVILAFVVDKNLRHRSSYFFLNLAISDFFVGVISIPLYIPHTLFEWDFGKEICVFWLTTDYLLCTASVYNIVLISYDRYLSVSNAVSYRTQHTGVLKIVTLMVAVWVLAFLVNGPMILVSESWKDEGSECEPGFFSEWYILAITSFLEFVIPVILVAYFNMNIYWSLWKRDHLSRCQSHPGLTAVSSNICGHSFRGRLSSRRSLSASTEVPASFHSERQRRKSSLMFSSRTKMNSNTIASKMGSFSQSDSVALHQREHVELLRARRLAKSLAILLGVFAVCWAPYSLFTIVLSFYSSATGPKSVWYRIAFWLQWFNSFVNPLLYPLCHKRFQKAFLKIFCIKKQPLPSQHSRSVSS

SMILES | inhibition [1] | Activity [2] | Activity [3] | Activity (Histamine H2 receptor [4]) [%] | EC50 (Histamine H2 receptor [5]; read-out: EC50) [µM] | inhibition [6] | IC50 (Histamine H3 receptor [7]) [µM] | also measured
COc1ccc(-c2nc(N)nc3c2CC(C)CC3)cc1 (stereo not drawn) | inactive | inactive | inactive | 50 | 2.12 | inactive | 4.68 | –
C[C@H]1CNCCc2ccc(Cl)cc21 [LORCASERIN] | – | – | – | – | – | – | – | Activity (Mus musculus [8]): Tde; Activity (Mus musculus [9]): 22.4%; Activity (Mus musculus [10]): 0.95 g; Activity (Mus musculus [11]): 40%
COc1ccc(-c2nc(NC(=O)c3cc4ccccc4n3CC(=O)O)ncc2CC2CCCCC2)c(OC)c1 | – | – | – | – | – | – | – | IC50 [12]: < 0.05 µM
CC(N)(Cc1cnc[nH]1)C(=O)O (racemic) | – | – | – | – | – | – | – | Activity (Mus musculus [13]): inactive
CC1CCCc2c(-c3ccc(Cl)cc3)nc(N)nc21 (stereo not drawn) | inactive | inactive | inactive | 50 | 0.08 | inactive | 0.9 | –
c1ccc(CNc2ccnc(Nc3ccc(OCCN4CCCCC4)cc3)n2)cc1 | – | – | – | – | – | – | – | Ki (Histamine H3 receptor [14]): 0.00449 µM
Cc1ccc(-c2nc(N)nc3c2CCCC3C)cc1 (stereo not drawn) | inactive | inactive | inactive | 50 | 0.88 | inactive | 2.93 | –
COc1ccc(-c2nc(N)nc3c2CCCC3)cc1 | inactive | inactive | inactive | – | 1.39 | inactive | 2.75 | EC50 (Histamine H2 receptor [5]; read-out: pEC50 (converted)): 1.29 µM
CC1CCCc2c(-c3ccc(F)cc3)nc(N)nc21 (stereo not drawn) | inactive | inactive | inactive | – | 0.08 | inactive | 0.56 | –
CC1CCCc2c(-c3ccc(C#N)cc3)nc(N)nc21 (stereo not drawn) | inactive | inactive | inactive | < 50 | – | inactive | 5.5 | EC50 (Histamine H2 receptor [5]): Not Active
CC1CCCc2c1nc(N)nc2C1CCCCC1 (stereo not drawn) | inactive | inactive | inactive | 50 | 0.36 | inactive | 0.24 | –
Cc1ccc(C2(O)CCN(c3nc(C)nc4ccsc34)CC2)nc1 | – | – | – | – | – | – | – | Ki (Histamine H3 receptor [14]): 0.00607 µM
CC1CCCc2c(-c3cccc4ccccc34)nc(N)nc21 (stereo not drawn) | inactive | inactive | inactive | < 50 | – | inactive | 2.71 | EC50 (Histamine H2 receptor [5]): Not Active
CC1CCCc2c(-c3ccc(O)cc3)nc(N)nc21 (stereo not drawn) | – | – | – | – | – | – | – | Drug metabolism [15]: Metabolite_Detected; Drug metabolism [16]: Metabolite_Detected
CC1CCCc2c(-c3ccc(Br)cc3)nc(N)nc21 (stereo not drawn) | inactive | inactive | inactive | < 50 | – | inactive | 3.1 | EC50 (Histamine H2 receptor [5]): Not Active
CC1CCCc2c(-c3cccc(Br)c3)nc(N)nc21 (stereo not drawn) | inactive | inactive | inactive | 50 | 0.84 | inactive | 0.09 | EC50 (Histamine H2 receptor [5]; read-out: pEC50 (converted)): 0.316 µM
CC1CCCc2c(-c3cccnc3)nc(N)nc21 (stereo not drawn) | inactive | inactive | inactive | < 50 | – | inactive | 6.8 | EC50 (Histamine H2 receptor [5]): Not Active
COc1cccc(-c2nc(N)nc3c2CCCC3C)c1 (stereo not drawn) | inactive | inactive | inactive | 50 | 0.25 | inactive | 0.07 | –
CC1CCCc2c(-c3cccc(O)c3)nc(N)nc21 (stereo not drawn) | inactive | inactive | inactive | < 50 | – | inactive | 4.61 | EC50 (Histamine H2 receptor [5]): Not Active
CCCCc1cc(-c2ccc(OC)cc2)nc(N)n1 | inactive | inactive | inactive | – | 5.18 | inactive | 4.45 | EC50 (Histamine H2 receptor [5]; read-out: pEC50 (converted)): 5.25 µM
CC1CCCc2c(-c3ccccc3)nc(N)nc21 (stereo not drawn) | inactive | inactive | inactive | 50 | 0.1 | inactive | 1.3 | –
CC1CCCc2c(-c3ccc([N+](=O)[O-])cc3)nc(N)nc21 (stereo not drawn) | inactive | inactive | inactive | 50 | 5.29 | inactive | 12.3 | EC50 (Histamine H2 receptor [5]; read-out: pEC50 (converted)): 5.37 µM
